According to ChEMBL document CHEMBL1129298, “Nonpeptide angiotensin II receptor antagonists: synthesis, biological activities, and structure-activity relationships of imidazole-5-carboxylic acids bearing alkyl, alkenyl, and hydroxyalkyl substituents at the 4-position and their related compounds” (J Med Chem, 1996):
Where “and” joins values, the source holds several entries; their conditions need not be identical. Equal values may be shown once. Values belong to the molecule of their own block, whether it stands above or below them.

Assays:
[1] = target: T1, Type-1 angiotensin II receptor (Bos taurus, UniProt P25104); test: In vitro for inhibition of [125I]-angiotensin II (0.1 nM) binding to angiotensin II receptor type 1 in membrane fractions of bovine adrenal cortex; type: tissue-based
T1 sequence (P25104 whole entry): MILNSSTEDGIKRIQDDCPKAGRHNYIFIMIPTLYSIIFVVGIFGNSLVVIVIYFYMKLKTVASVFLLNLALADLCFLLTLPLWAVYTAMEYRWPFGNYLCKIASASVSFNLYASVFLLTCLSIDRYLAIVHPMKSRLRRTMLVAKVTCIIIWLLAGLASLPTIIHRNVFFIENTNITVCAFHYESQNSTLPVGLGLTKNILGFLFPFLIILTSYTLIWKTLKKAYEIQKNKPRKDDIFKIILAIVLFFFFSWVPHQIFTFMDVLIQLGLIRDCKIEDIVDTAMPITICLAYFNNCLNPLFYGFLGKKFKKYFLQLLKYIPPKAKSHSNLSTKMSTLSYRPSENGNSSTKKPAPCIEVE

[2] = target: Angiotensin II receptor (Rattus norvegicus) (UniProt P29089+P25095+P35351); test: In vivo inhibitory activity against angiotensin II induced pressor response in anesthetized normotensive rats; type: functional, organism-based
Procedure, shortened: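 Male Wistar-Imamichi rats (300–400 g) under inactin (100 mg/kg ip), with femoral arterial and venous cannulae. AII 50 ng/kg iv every 10 min until responses were constant. Compound in DMSO was then given iv and AII re-injected 2 min later.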

Rattus norvegicus [3] = test: Inhibitory activity against AII-Induced Pressor response at 1 mg/kg at 1 hr; type: functional
Procedure, shortened: (§1)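 Male Wistar-Imamichi rats (300–400 g) cannulated under pentobarbital (50 mg/kg ip), fasted 24 h, tested conscious the next day. AII 50 ng/kg iv was repeated until constant, then compound in 50% aqueous DMF given orally. AII was repeated over 8 h, and mean blood pressure response inhibition (%) was recorded at 1, 3, 6 h. n = 3–5.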

Rattus norvegicus [4] = test: Inhibitory activity against AII-Induced Pressor response at 1 mg/kg at 3 hour; type: functional; conditions: for inhibition in vivo at 1 mg/kg: Rattus norvegicus, 3 h; procedure, shortened: as §1
Rattus norvegicus [5] = test: Inhibitory activity against AII-Induced Pressor response at 1 mg/kg at 6 hour; type: functional; conditions: for inhibition in vivo at 1 mg/kg: Rattus norvegicus, 6 h; procedure, shortened: as §1
Rattus norvegicus [6] = test: Inhibitory activity against AII-Induced Pressor response at 10 mg/Kg at 1 hr; type: functional; procedure, shortened: as §1
Rattus norvegicus [7] = test: Inhibitory activity against AII-Induced Pressor response at 1 mg/Kg at 3 hour; type: functional; procedure, shortened: as §1
Rattus norvegicus [8] = test: Inhibitory activity against AII-Induced Pressor response at 10 mg/Kg at 6 hour; type: functional; procedure, shortened: as §1
Rattus norvegicus [9] = test: Inhibitory activity against AII-Induced Pressor response at 3 mg/Kg at 1 hr; type: functional; procedure, shortened: as §1
Rattus norvegicus [10] = test: Inhibitory activity against AII-Induced Pressor response at 1 mg/Kg at 1 hr; type: functional; procedure, shortened: as §1
Rattus norvegicus [11] = test: Inhibitory activity against AII-Induced Pressor response at 1 mg/Kg at 6 hour; type: functional; procedure, shortened: as §1
Rattus norvegicus [12] = test: Inhibitory activity against AII-Induced Pressor response at 3 mg/Kg at 3 hour; type: functional; procedure, shortened: as §1
Rattus norvegicus [13] = test: Inhibitory activity against AII-Induced Pressor response at 3 mg/Kg at 6 hour; type: functional; procedure, shortened: as §1
Rattus norvegicus [14] = test: Inhibitory activity against AII-Induced Pressor response at 10 mg/Kg at 3 hour; type: functional; procedure, shortened: as §1
Rattus norvegicus [15] = test: Inhibitory activity against AII-Induced Pressor response at 0.3 mg/Kg at 1 hr; type: functional; procedure, shortened: as §1
Rattus norvegicus [16] = test: Inhibitory activity against AII-Induced Pressor response at 0.3 mg/Kg at 3 hr; type: functional; procedure, shortened: as §1

Structure (SMILES): CCCc1nc(CO)c(C(=O)O)n1Cc1ccc(-c2ccccc2-c2nnn[nH]2)cc1
IC50 [1]: 0.0069 µM

Structure (SMILES): CCc1nc(C(C)(C)O)c(C(=O)O)n1Cc1ccc(-c2ccccc2C(=O)O)cc1
ID50 [2]: 0.3 mg/kg
IC50 [1]: 0.037 µM

Structure (SMILES): CCCc1ncc(C(=O)O)n1Cc1ccc(-c2ccccc2C(=O)O)cc1
ID50 [2]: 0.22 mg/kg
IC50 [1]: 0.06 µM

Structure (SMILES): CCCc1nc(C(C)(C)O)c(C(=O)O)n1Cc1ccc(-c2ccccc2C(=O)OCOC(=O)C(C)(C)C)cc1
inhibition in vivo at 1 mg/kg (Rattus norvegicus [3]): 20%
inhibition in vivo at 1 mg/kg (Rattus norvegicus [4]): 35%
inhibition in vivo at 1 mg/kg (Rattus norvegicus [5]): 40%

Structure (SMILES): CCCc1nc(C(O)(CC)CC)c(C(=O)O)n1Cc1ccc(-c2ccccc2C(=O)O)cc1
ID50 [2]: 0.11 mg/kg
IC50 [1]: 0.11 µM

Structure (SMILES): CCCc1nc(C(C)(C)O)c(C(=O)OC2OC(=O)c3ccccc32)n1Cc1ccc(-c2ccccc2C(=O)O)cc1 (configuration not stated)
inhibition in vivo at 1 mg/kg (Rattus norvegicus [3]): 73%
inhibition in vivo at 1 mg/kg (Rattus norvegicus [4]): 77%
inhibition in vivo at 1 mg/kg (Rattus norvegicus [5]): 74%

Structure (SMILES): CCc1nc(C(C)(C)O)c(C(=O)O)n1Cc1ccc(-c2ccccc2-c2nn[nH]n2)cc1
ID50 [2]: 0.019 mg/kg

Structure (SMILES): CCc1nc(C(C)(C)O)c(C(=O)O)n1Cc1ccc(-c2ccccc2-c2nnn[nH]2)cc1
IC50 [1]: 0.0053 µM

Structure (SMILES): CCCc1ncc(C(=O)O)n1Cc1ccc(-c2ccccc2-c2nn[nH]n2)cc1
ID50 [2]: 0.018 mg/kg
IC50 [1]: 0.0091 µM

Structure (SMILES): CCCc1nc(C(C)(C)O)c(C(=O)OCOC(=O)C(C)(C)C)n1Cc1ccc(-c2ccccc2C(=O)O)cc1
inhibition in vivo at 1 mg/kg (Rattus norvegicus [3]): 52%
inhibition in vivo at 3 mg/kg (Rattus norvegicus [9]): 85%
Inhibition (Rattus norvegicus [4]; 1 mg/kg): 61% and 85%
inhibition in vivo at 0.3 mg/kg (Rattus norvegicus [15]): 43%
inhibition in vivo at 0.3 mg/kg (Rattus norvegicus [16]): 32%
inhibition in vivo at 1 mg/kg (Rattus norvegicus [5]): 75%
Inhibition (Rattus norvegicus [5]; dose 3 mg/kg, in the assay text read “3 mg/kg” for “1 mg/kg”): 87%

Structure (SMILES): CCCc1nc(CC)c(C(=O)O)n1Cc1ccc(-c2ccccc2-c2nn[nH]n2)cc1
ID50 [2]: 0.019 mg/kg

Structure (SMILES): CCCCc1nc(C(C)(C)O)c(C(=O)O)n1Cc1ccc(-c2ccccc2-c2nn[nH]n2)cc1
ID50 [2]: 0.017 mg/kg

Structure (SMILES): CCCc1nc(C(C)(C)O)c(C(=O)OCc2oc(=O)oc2C)n1Cc1ccc(-c2ccccc2C(=O)O)cc1
inhibition in vivo at 1 mg/kg (Rattus norvegicus [3]): 72%
inhibition in vivo at 1 mg/kg (Rattus norvegicus [4]): 70%
inhibition in vivo at 1 mg/kg (Rattus norvegicus [5]): 70%

Structure (SMILES): CCCc1nc(C(C)(C)O)c(C(=O)OCC)n1Cc1ccc(-c2ccccc2-c2nnn[nH]2)cc1
IC50 [1]: 0.2 µM

Structure (SMILES): CCCc1nc(C(C)O)c(C(=O)O)n1Cc1ccc(-c2ccccc2-c2nnn[nH]2)cc1 (configuration not stated)
IC50 [1]: 0.0049 µM

The next lines start with results.

ID50 [2]: 0.14 mg/kg
Structure (SMILES): CCCc1nc(C(C)C)c(C(=O)O)n1Cc1ccc(-c2ccccc2C(=O)O)cc1

ID50 [2]: 2.3 mg/kg
Structure (SMILES): CCCCc1nc(Cl)c(CO)n1Cc1ccc(-c2ccccc2C(=O)O)cc1

ID50 [2]: 0.096 mg/kg
IC50 [1]: 0.11 µM
Structure (SMILES): CCCc1nc(C)c(C(=O)O)n1Cc1ccc(-c2ccccc2C(=O)O)cc1

ID50 [2]: 0.21 mg/kg
Structure (SMILES): CCCCc1nc(Cl)c(C(=O)O)n1Cc1ccc(-c2ccccc2C(=O)O)cc1

ID50 [2]: 0.67 mg/kg
Structure (SMILES): CCCc1nc(C(=O)O)c(C(=O)O)n1Cc1ccc(-c2ccccc2C(=O)O)cc1

ID50 [2]: 2.1 mg/kg
Structure (SMILES): CCCc1nc(CO)c(CO)n1Cc1ccc(-c2ccccc2C(=O)O)cc1

ID50 [2]: 0.3 mg/kg
Structure (SMILES): CCCCc1nc(Cl)c(CO)n1Cc1ccc(-c2ccccc2-c2nnn[nH]2)cc1 [LOSARTAN]
inhibition in vivo at 10 mg/kg (Rattus norvegicus [6]): 69%
inhibition in vivo at 1 mg/kg (Rattus norvegicus [7]): 12%
inhibition in vivo at 10 mg/kg (Rattus norvegicus [8]): 85%
inhibition in vivo at 3 mg/kg (Rattus norvegicus [9]): 38%
inhibition in vivo at 1 mg/kg (Rattus norvegicus [10]): 12%
inhibition in vivo at 1 mg/kg (Rattus norvegicus [11]): 32%
inhibition in vivo at 3 mg/kg (Rattus norvegicus [12]): 35%
inhibition in vivo at 3 mg/kg (Rattus norvegicus [13]): 65%
inhibition in vivo at 10 mg/kg (Rattus norvegicus [14]): 77%

ID50 [2]: 0.1 mg/kg
Structure (SMILES): CCCCc1nc(Cl)c(C(=O)O)n1Cc1ccc(-c2ccccc2-c2nn[nH]n2)cc1 [CARBOXYLIC ACID METABOLITE]
inhibition in vivo at 10 mg/kg (Rattus norvegicus [6]): 89%
inhibition in vivo at 1 mg/kg (Rattus norvegicus [7]): 72%
inhibition in vivo at 10 mg/kg (Rattus norvegicus [8]): 89%
inhibition in vivo at 3 mg/kg (Rattus norvegicus [9]): 81%
inhibition in vivo at 1 mg/kg (Rattus norvegicus [10]): 74%
inhibition in vivo at 1 mg/kg (Rattus norvegicus [11]): 70%
inhibition in vivo at 3 mg/kg (Rattus norvegicus [12]): 81%
inhibition in vivo at 3 mg/kg (Rattus norvegicus [13]): 81%
inhibition in vivo at 10 mg/kg (Rattus norvegicus [14]): 93%

ID50 [2]: 0.27 mg/kg
IC50 [1]: 0.1 µM
Structure (SMILES): CCCc1nc(CC)c(C(=O)O)n1Cc1ccc(-c2ccccc2C(=O)O)cc1

ID50 [2]: 1.7 mg/kg
IC50 [1]: 4.6 µM
Structure (SMILES): CCCc1nc(C(=O)O)c(CO)n1Cc1ccc(-c2ccccc2-c2nn[nH]n2)cc1
